Where two headings read alike, the source gives them in different places.
Key:
A3G-mycHis (APOBEC3G) = A3G-mycHis (APOBEC3G) (Homo sapiens, UniProt Q9HC16); assay: Fluorescence-based ssDNA cytosine deaminase assay with purified A3G-mycHis; format: biochemical; conditions: for reproducibility of A3G inhibitory activity (in words): introductory summary of own findings, assay format not stated
Method in brief: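 Human A3G-mycHis purified by C-terminal His tag from HEK293T cells and diluted in pH 7.4 Tris buffer with Triton and protease inhibitors. Enzyme incubated with 10 pmol 6-FAM/TAMRA ssDNA containing one CCC site. Then UDG treatment for 2 hrs at 37 °C, NaOH cleavage for 30 min, and neutralisation. Fluorescence read at ex 490/em 520 nm. Peptides from 10 mM DMSO stocks; n = 3, mean ± SEM; IC50 from curve fit.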

A3G (APOBEC3G) [1] = conditions: biochemical assays, prior studies, ref [14]–[18], cited from earlier work
A3G (APOBEC3G) [2] = assay: PCR and restriction-based ssDNA deamination assay; format: biochemical, human; conditions: 10 nM A3G, 1 nM ssDNA, 37 °C, 30 min, pH 7.0, gel representative of >3 independent experiments

Chain of A3G-mycHis (APOBEC3G) (Q9HC16 whole entry): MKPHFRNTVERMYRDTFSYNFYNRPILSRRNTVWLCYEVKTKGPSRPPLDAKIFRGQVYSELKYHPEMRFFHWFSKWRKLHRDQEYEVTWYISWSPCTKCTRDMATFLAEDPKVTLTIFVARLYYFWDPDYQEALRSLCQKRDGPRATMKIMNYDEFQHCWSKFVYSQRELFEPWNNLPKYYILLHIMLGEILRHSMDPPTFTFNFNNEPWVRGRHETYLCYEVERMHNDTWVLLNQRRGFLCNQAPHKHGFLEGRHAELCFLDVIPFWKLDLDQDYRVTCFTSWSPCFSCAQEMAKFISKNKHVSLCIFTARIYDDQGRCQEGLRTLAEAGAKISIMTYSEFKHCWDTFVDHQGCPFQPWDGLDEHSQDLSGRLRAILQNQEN

Substance | specificity of A3G inhibition (in words) (A3G-mycHis (APOBEC3G); conclusion from scrambled and reverse peptide comparison) | reproducibility of A3G inhibitory activity (in words) (A3G-mycHis (APOBEC3G)) | published A3G inhibitory activity (in words) (A3G (APOBEC3G) [1]; listed as Vif 105–119) | published A3G inhibitory activity (in words) (A3G (APOBEC3G) [1]; listed as Vif peptide 105–119) | A3G inhibitory effect (in words) (A3G (APOBEC3G) [2]) | published A3G inhibitory activity (in words) (A3G (APOBEC3G) [1]) | published A3G inhibitory activity (in words) (A3G (APOBEC3G) [1]; listed as Vif peptide 25–39)
H-QLIHLYYFDCFSESA-OH [compound 6044] | non-specific | reproducible A3G inhibitory activity | low micromolar inhibitory activities | sub-micromolar inhibitory activities | – | – | –
H-VKHHMYISGKAKGWF-OH [Vif25–39] | – | did not find significant A3G inhibitory activity | – | – | no inhibitory effect | low micromolar inhibitory activities | sub-micromolar inhibitory activities

Reference: publication PMC5186364 (Journal of molecular biology, 2016)
